Data as given in ChEMBL document CHEMBL1127514, “Retinobenzoic acids. 6. Retinoid antagonists with a heterocyclic ring” (1994).
Activity calls are given as the source filed them. No cut-off for these calls is given here.

What was measured:
HL-60 [1] = assay: The ability to induce differentiation of human promyelocytic leukemia cell line HL-60 to mature granulocytes was determined by nitro blue tetrazolium (NBT) reduction assay; format: functional; conditions: read-out: ED50 (the source's name)
How it was run: (§1)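 HL-60 cells grown in RPMI1640 with 5% FCS and antibiotics were seeded at about 8×10^4 cells/mL. Compounds were added from 2 mM ethanol stocks (final ethanol below 0.5%; ethanol-only controls) and cells incubated 4 days. Percent differentiated cells was scored by NBT reduction (0.2% NBT plus TPA 200 ng/mL, 20 min, 37 °C; formazan-positive cells counted, minimum 200 cells). Assays were run at least twice, and ED50 was obtained by the van der Waerden method.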

HL-60 [2] = assay: The ability to induce differentiation of human promyelocytic leukemia cell line HL-60 to mature granulocytes relative to retinoic acid was determined by nitro blue tetrazolium (NBT) reduction assay; format: functional
How it was run: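 HL-60 cells in RPMI1640 with 5% FCS, 37 °C, 5% CO2, seeded at about 8×10^4 cells/mL. Compounds were added from 2 mM ethanol stocks (final ethanol below 0.5%) and cells incubated 4 days. NBT reduction (0.2% NBT, TPA 200 ng/mL, 20 min, 37 °C) was scored on ≥200 cells. ED50 was calculated by van der Waerden; the value is the retinoic acid ED50 divided by the compound ED50 from concurrent runs, ×100.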

HL-60 [3] = assay: The ability to induce differentiation of human promyelocytic leukemia cell line HL-60 to mature granulocytes was determined by nitro blue tetrazolium (NBT) reduction assay; Inactive; format: functional, cell-based; how it was run: as §1

| SMILES | EC50 (HL-60 [1]) [µM] | Relative activity (HL-60 [2]) | ED50 (HL-60 [3]) |
| --- | --- | --- | --- |
| CC1(C)CCC(C)(C)c2cc3c(cc21)Nc1ccccc1C(c1ccc(C(=O)O)cc1)N3 (stereo unspecified) | > 10 | < 0.01 |  |
| CC1(C)CCC(C)(C)c2cc3c(cc21)NC(=O)CN(c1ccc(C(=O)O)cc1)C3=O |  |  | inactive |
| CC1(C)CCC(C)(C)c2cc3c(cc21)nc(-c1ccc(C(=O)O)cc1)n3-c1ccccc1 |  |  | inactive |
| CN1c2cc3c(cc2N=C(c2ccc(C(=O)O)cc2)c2ccccc21)C(C)(C)CCC3(C)C |  |  | inactive |
| CC1(C)CCC(C)(C)c2cc3c(cc21)N=C(c1ccc(C(=O)O)cc1)CC(=O)N3 |  |  | inactive |
| CC1(C)CCC(C)(C)c2cc3c(cc21)nc(-c1ccc(C(=O)O)cc1)n3Cc1ccccc1 |  |  | inactive |
| CC1(C)CCC(C)(C)c2cc3[nH]c(-c4ccc(C(=O)O)cc4)nc3cc21 | 0.32 | 0.7 |  |

More lines, main results first:

| EC50 (HL-60 [1]) [µM] | SMILES | Relative activity (HL-60 [2]) | ED50 (HL-60 [3]) |
| --- | --- | --- | --- |
| > 10 | CC(C)n1c(-c2ccc(C(=O)O)cc2)nc2cc3c(cc21)C(C)(C)CCC3(C)C | < 0.01 |  |
| 0.0024 | CC1=C(/C=C/C(C)=C/C=C/C(C)=C/C(=O)O)C(C)(C)CCC1 [TRETINOIN] | 100 |  |
| 0.0034 | Cn1c(-c2ccc(C(=O)O)cc2)nc2cc3c(cc21)C(C)(C)CCC3(C)C | 65 |  |
| 0.046 | CCn1c(-c2ccc(C(=O)O)cc2)nc2cc3c(cc21)C(C)(C)CCC3(C)C | 4.9 |  |
| 0.00079 | CC1(C)CCC(C)(C)c2cc(NC(=O)c3ccc(C(=O)O)cc3)ccc21 [TAMIBAROTENE] | 350 |  |
| 0.53 | CN1C(=O)CC(c2ccc(C(=O)O)cc2)=Nc2cc3c(cc21)C(C)(C)CCC3(C)C | 0.43 |  |
